Reference: ChEMBL document CHEMBL3877289, “New family of antimicrobial agents derived from 1,4-naphthoquinone” (Eur J Med Chem, 2016)
Converted amounts (≈) assume the structure as drawn.

Tests used:
Klebsiella pneumoniae = test: Antibacterial activity against Klebsiella pneumoniae PCM1 after 20 hrs by microbroth dilution method; assay type: functional; settings: PCM1, 20 h
In short: (§1)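 MIC by broth microdilution in Mueller–Hinton broth. Strains were pre-grown 24h at 37 °C with shaking at 180 rpm. Inoculum was 5x10^5 CFU/ml, exposed 20 h at 37 °C to compound (0.001 – 5 mg/ml, DMSO solvent). MIC was the lowest concentration inhibiting observable growth. Tetracycline served as reference. Triplicate.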

Escherichia coli = test: Antibacterial activity against Escherichia coli ATCC 8739 after 20 hrs by microbroth dilution method; assay type: functional; settings: ATCC 8739, 20 h; in short: as §1
Salmonella bongori = test: Antibacterial activity against Salmonella bongori PCM 2552 after 20 hrs by microbroth dilution method; assay type: functional; settings: PCM 2552, 20 h; in short: as §1
Staphylococcus aureus [1] = test: Antibacterial activity against Staphylococcus aureus ATCC 6538 after 20 hrs by microbroth dilution method; assay type: functional; settings: ATCC 6538, 20 h; in short: as §1
Enterococcus faecalis = test: Antibacterial activity against Enterococcus faecalis PCM 2673 after 20 hrs by microbroth dilution method; assay type: functional; settings: PCM 2673, 20 h; in short: as §1
Enterobacter cloacae = test: Antibacterial activity against Enterobacter cloacae PCM 2569 after 20 hrs by microbroth dilution method; assay type: functional; settings: PCM 2569, 20 h; in short: as §1
Pseudomonas aeruginosa = test: Antibacterial activity against Pseudomonas aeruginosa PCM 2562 after 20 hrs by microbroth dilution method; assay type: functional; settings: PCM 2562, 20 h; in short: as §1
Proteus vulgaris = test: Antibacterial activity against Proteus vulgaris PCM 2668 after 20 hrs by microbroth dilution method; assay type: functional; settings: PCM 2668, 20 h; in short: as §1
[2] = Hemolytic activity in human erythrocytes at 1 to 250 ug/mL incubated for 1 hr; assay type: ADME, cell-based, Erythrocyte; settings: read-out: Activity
In short: (§2)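 Human blood was collected into citrate dextrose anticoagulant. Erythrocytes were spun at 500×g for 10 min at 4 °C, then washed in PBS (10 mM phosphate, pH 7.5; 150 mM NaCl) until the supernatant was clear, and resuspended at 2%. 450 µl of suspension was mixed with compound in 50 µl DMSO (1 - 250 µg/ml), incubated 1h at 37 °C, spun at 5000×g for 10 min, and supernatant A415 was read. Controls: tetracycline and chloramphenicol negative, Triton X-100 (1%) positive.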

Staphylococcus aureus [3] = test: Antibacterial activity against Staphylococcus aureus MNPE assessed as reduction in CFU/ml by <3 logs after 24 hrs; assay type: functional
Staphylococcus aureus [4] = test: Antibacterial activity against Staphylococcus aureus MN8 assessed as reduction in CFU/ml by <3 logs after 24 hrs; assay type: functional; settings: MN8, 24 h
Staphylococcus aureus [5] = test: Antibacterial activity against Staphylococcus aureus MW2 assessed as reduction in CFU/ml by <3 logs after 24 hrs; assay type: functional; settings: MW2, 24 h
[6] = Hemolytic activity in human blood cells at 5 ug/mL after 48 hrs by photometric method; assay type: ADME, cell-based, Erythrocyte; settings: read-out: Activity
Staphylococcus aureus [7] = test: Antibacterial activity against Staphylococcus aureus LAC assessed as reduction in CFU/ml by <3 logs after 24 hrs; assay type: functional
Staphylococcus aureus [8] = test: Antibacterial activity against Staphylococcus aureus CDC587 assessed as reduction in CFU/ml by <3 logs after 24 hrs; assay type: functional; settings: CDC587, 24 h
[9] = Hemolytic activity in human erythrocytes at 60 ug/mL incubated for 1 hr; assay type: ADME, cell-based, Erythrocyte; settings: read-out: Activity; in short: as §2

SMILES	MIC (Klebsiella pneumoniae)	MIC (Escherichia coli)	MIC (Salmonella bongori)	MIC (Staphylococcus aureus [1])	MIC (Enterococcus faecalis)	MIC (Enterobacter cloacae)	MIC (Pseudomonas aeruginosa)	MIC (Proteus vulgaris)	hemolysis at 1 h [2]	MIC (Staphylococcus aureus [3])	MIC (Staphylococcus aureus [4])	MIC (Staphylococcus aureus [5])	hemolysis at 48 h, 5 ug/mL [6]	MIC (Staphylococcus aureus [7])	MIC (Staphylococcus aureus [8])	hemolysis at 1 h, 60 ug/mL [9]
O=C1C=CC(=O)c2ccccc21 [NAPHTHOQUINONE]	250 µg/mL (≈ 1580 µM)	125 µg/mL (≈ 790 µM)	125 µg/mL (≈ 790 µM)	31.2 µg/mL (≈ 197 µM)	125 µg/mL (≈ 790 µM)	250 µg/mL (≈ 1580 µM)	125 µg/mL (≈ 790 µM)	–	–	–	–	–	–	–	–	–
CN(C)c1ccc(C2=CC(=O)c3ccccc3C2=O)cc1	62.5 µg/mL (≈ 225 µM)	125 µg/mL (≈ 451 µM)	125 µg/mL (≈ 451 µM)	125 µg/mL (≈ 451 µM)	–	250 µg/mL (≈ 901 µM)	250 µg/mL (≈ 901 µM)	250 µg/mL (≈ 901 µM)	–	–	–	–	–	–	–	–
CN(C)[C@@H]1C(O)=C(C(N)=O)C(=O)[C@@]2(O)C(O)=C3C(=O)c4c(O)cccc4[C@@](C)(O)[C@H]3C[C@@H]12 [TETRACYCLINE]	15.6 µg/mL (≈ 35.1 µM)	0.5 µg/mL (≈ 1.13 µM)	3.9 µg/mL (≈ 8.78 µM)	7.8 µg/mL (≈ 17.6 µM)	31.2 µg/mL (≈ 70.2 µM)	7.8 µg/mL (≈ 17.6 µM)	15.6 µg/mL (≈ 35.1 µM)	7.8 µg/mL (≈ 17.6 µM)	–	–	–	–	–	–	–	–
O=C1C=C(c2ccc(N(Cc3ccccc3)Cc3ccccc3)cc2)C(=O)c2ccccc21	250 µg/mL (≈ 582 µM)	250 µg/mL (≈ 582 µM)	250 µg/mL (≈ 582 µM)	250 µg/mL (≈ 582 µM)	250 µg/mL (≈ 582 µM)	250 µg/mL (≈ 582 µM)	250 µg/mL (≈ 582 µM)	–	–	–	–	–	–	–	–	–
O=C1C=C(N[C@@H](C(=O)O)c2ccccc2)C(=O)c2ccccc21	500 µg/mL (≈ 1630 µM)	500 µg/mL (≈ 1630 µM)	500 µg/mL (≈ 1630 µM)	250 µg/mL (≈ 814 µM)	500 µg/mL (≈ 1630 µM)	500 µg/mL (≈ 1630 µM)	500 µg/mL (≈ 1630 µM)	–	–	–	–	–	–	–	–	–
COc1cc(NC(C)=O)ccc1C1=CC(=O)c2ccccc2C1=O	250 µg/mL (≈ 778 µM)	250 µg/mL (≈ 778 µM)	250 µg/mL (≈ 778 µM)	15.6 µg/mL (≈ 48.5 µM)	–	250 µg/mL (≈ 778 µM)	250 µg/mL (≈ 778 µM)	–	≤ 2%	–	–	–	–	–	–	–
CC(C)[C@H](NC1=CC(=O)c2ccccc2C1=O)C(=O)O	500 µg/mL (≈ 1830 µM)	500 µg/mL (≈ 1830 µM)	500 µg/mL (≈ 1830 µM)	500 µg/mL (≈ 1830 µM)	500 µg/mL (≈ 1830 µM)	500 µg/mL (≈ 1830 µM)	500 µg/mL (≈ 1830 µM)	500 µg/mL (≈ 1830 µM)	–	–	–	–	–	–	–	–
CC1=CC(=O)c2ccccc2C1=O [MENADIONE]	–	–	–	–	–	–	–	–	–	3 µg/mL (≈ 17.4 µM)	3 µg/mL (≈ 17.4 µM)	3 µg/mL (≈ 17.4 µM)	3.5%	3 µg/mL (≈ 17.4 µM)	3 µg/mL (≈ 17.4 µM)	–
COc1cc2ccc(C3=CC(=O)c4ccccc4C3=O)cc2cc1OC	500 µg/mL (≈ 1450 µM)	500 µg/mL (≈ 1450 µM)	500 µg/mL (≈ 1450 µM)	500 µg/mL (≈ 1450 µM)	–	500 µg/mL (≈ 1450 µM)	500 µg/mL (≈ 1450 µM)	–	–	–	–	–	–	–	–	–
O=C1C=C(c2ccccc2)C(=O)c2ccccc21	–	–	250 µg/mL (≈ 1070 µM)	–	–	–	250 µg/mL (≈ 1070 µM)	–	–	–	–	–	–	–	–	–
Cc1cc(N(C)C)ccc1C1=CC(=O)c2ccccc2C1=O	250 µg/mL (≈ 858 µM)	250 µg/mL (≈ 858 µM)	250 µg/mL (≈ 858 µM)	7.8 µg/mL (≈ 26.8 µM)	–	250 µg/mL (≈ 858 µM)	250 µg/mL (≈ 858 µM)	–	≤ 2%	–	–	–	–	–	–	2%
COc1cc(OC)c(C2=CC(=O)c3ccccc3C2=O)c(OC)c1	250 µg/mL (≈ 771 µM)	250 µg/mL (≈ 771 µM)	250 µg/mL (≈ 771 µM)	250 µg/mL (≈ 771 µM)	–	250 µg/mL (≈ 771 µM)	250 µg/mL (≈ 771 µM)	–	–	–	–	–	–	–	–	–
O=C1C=C(N[C@@H](Cc2c[nH]c3ccccc23)C(=O)O)C(=O)c2ccccc21	500 µg/mL (≈ 1390 µM)	500 µg/mL (≈ 1390 µM)	500 µg/mL (≈ 1390 µM)	62.5 µg/mL (≈ 173 µM)	500 µg/mL (≈ 1390 µM)	500 µg/mL (≈ 1390 µM)	500 µg/mL (≈ 1390 µM)	500 µg/mL (≈ 1390 µM)	–	–	–	–	–	–	–	–
COC(=O)[C@H](C)NC1=CC(=O)c2ccccc2C1=O	500 µg/mL (≈ 1930 µM)	250 µg/mL (≈ 964 µM)	500 µg/mL (≈ 1930 µM)	62.5 µg/mL (≈ 241 µM)	250 µg/mL (≈ 964 µM)	500 µg/mL (≈ 1930 µM)	500 µg/mL (≈ 1930 µM)	500 µg/mL (≈ 1930 µM)	–	–	–	–	–	–	–	–
O=C1C=C(Nc2ccccc2)C(=O)c2ccccc21	250 µg/mL (≈ 1000 µM)	250 µg/mL (≈ 1000 µM)	250 µg/mL (≈ 1000 µM)	62.5 µg/mL (≈ 251 µM)	–	250 µg/mL (≈ 1000 µM)	250 µg/mL (≈ 1000 µM)	–	–	–	–	–	–	–	–	–
Cc1ccc(C2=CC(=O)c3ccccc3C2=O)cc1C	500 µg/mL (≈ 1910 µM)	500 µg/mL (≈ 1910 µM)	500 µg/mL (≈ 1910 µM)	500 µg/mL (≈ 1910 µM)	–	500 µg/mL (≈ 1910 µM)	500 µg/mL (≈ 1910 µM)	500 µg/mL (≈ 1910 µM)	–	–	–	–	–	–	–	–
COc1cc(N(C)C)ccc1C1=CC(=O)c2ccccc2C1=O	250 µg/mL (≈ 813 µM)	250 µg/mL (≈ 813 µM)	250 µg/mL (≈ 813 µM)	7.8 µg/mL (≈ 25.4 µM)	–	250 µg/mL (≈ 813 µM)	250 µg/mL (≈ 813 µM)	–	–	–	–	–	–	–	–	–
Cc1cc(C)c(C2=CC(=O)c3ccccc3C2=O)c(C)c1	500 µg/mL (≈ 1810 µM)	500 µg/mL (≈ 1810 µM)	500 µg/mL (≈ 1810 µM)	15.6 µg/mL (≈ 56.5 µM)	–	500 µg/mL (≈ 1810 µM)	500 µg/mL (≈ 1810 µM)	500 µg/mL (≈ 1810 µM)	–	–	–	–	–	–	–	–
O=C1C(c2ccccc2)=C(c2ccccc2)C(=O)c2ccccc21	500 µg/mL (≈ 1610 µM)	250 µg/mL (≈ 806 µM)	500 µg/mL (≈ 1610 µM)	62.5 µg/mL (≈ 201 µM)	–	500 µg/mL (≈ 1610 µM)	500 µg/mL (≈ 1610 µM)	500 µg/mL (≈ 1610 µM)	–	–	–	–	–	–	–	–
COc1ccc(C2=CC(=O)c3ccccc3C2=O)c(OC)c1	250 µg/mL (≈ 849 µM)	250 µg/mL (≈ 849 µM)	250 µg/mL (≈ 849 µM)	15.6 µg/mL (≈ 53 µM)	–	250 µg/mL (≈ 849 µM)	250 µg/mL (≈ 849 µM)	–	≤ 2%	–	–	–	–	–	–	–
O=C1C=C(N2CCC[C@H]2C(=O)O)C(=O)c2ccccc21	250 µg/mL (≈ 922 µM)	250 µg/mL (≈ 922 µM)	250 µg/mL (≈ 922 µM)	31.2 µg/mL (≈ 115 µM)	250 µg/mL (≈ 922 µM)	250 µg/mL (≈ 922 µM)	250 µg/mL (≈ 922 µM)	500 µg/mL (≈ 1840 µM)	–	–	–	–	–	–	–	–
